We go through 12 compounds from ChEMBL document CHEMBL1139469, “Synthesis and 3D QSAR of new pyrazolo[3,4-b]pyridines: potent and selective inhibitors of A1 adenosine receptors” (J Med Chem, 2005).

The target of assay [1] is T1, Adenosine receptor A1 (Bos taurus, UniProt P28190).
T1 sequence (P28190 whole entry): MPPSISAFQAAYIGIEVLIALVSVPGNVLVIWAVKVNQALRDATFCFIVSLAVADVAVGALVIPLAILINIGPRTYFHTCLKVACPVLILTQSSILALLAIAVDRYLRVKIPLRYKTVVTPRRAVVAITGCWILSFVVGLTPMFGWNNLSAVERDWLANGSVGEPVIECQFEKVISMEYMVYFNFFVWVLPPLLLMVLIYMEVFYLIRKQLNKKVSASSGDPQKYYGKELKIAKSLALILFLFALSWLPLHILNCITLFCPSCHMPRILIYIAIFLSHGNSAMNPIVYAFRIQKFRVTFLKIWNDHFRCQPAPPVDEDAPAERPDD
The assay is described as follows: Displacement of [3H]DPCPX from adenosine A1 receptor in bovine cerebral cortical membranes. The format is cell membranes. The method, boiled down:
(§1)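 [3H]DPCPX was displaced from A1 sites in bovine cortical membranes. Compounds were taken up in DMSO and diluted in assay buffer, with DMSO at 2% or less final. Ki used at least six concentrations across 3 orders of magnitude and was the mean ± SEM of three independent assays in triplicate.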

Assay [2] addresses Adenosine receptor A1 (Bos taurus) (UniProt P28190). Put plainly: Displacement of [3H]DPCPX from bovine adenosine A1 receptor in bovine cortical membranes.
Assay [3] deals with T2, Adenosine receptor A3 (Homo sapiens) (UniProt P0DMS8).
T2 sequence (whole entry): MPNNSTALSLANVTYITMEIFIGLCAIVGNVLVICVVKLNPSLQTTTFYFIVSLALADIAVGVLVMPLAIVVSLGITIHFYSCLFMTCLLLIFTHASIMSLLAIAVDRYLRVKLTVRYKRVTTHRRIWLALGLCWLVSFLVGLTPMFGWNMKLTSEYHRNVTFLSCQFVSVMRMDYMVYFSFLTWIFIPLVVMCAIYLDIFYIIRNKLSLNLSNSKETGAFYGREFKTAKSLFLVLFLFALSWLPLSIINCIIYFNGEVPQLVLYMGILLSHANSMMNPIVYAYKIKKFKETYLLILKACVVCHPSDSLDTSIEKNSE
Put plainly: Displacement of [125I]AB-MECA from human adenosine A3 receptor expressed in CHO cells at 10 uM.

Assay [4] has as its system Adenosine receptor A2a (Bos taurus). The assay is described as follows: Displacement of [3HCGS21680 from adenosine A2A receptor in bovine striatal membranes at 10 uM.
Assay [5] deals with T3, Adenosine receptor A1 (Homo sapiens, UniProt P30542).
T3 sequence (P30542 whole entry): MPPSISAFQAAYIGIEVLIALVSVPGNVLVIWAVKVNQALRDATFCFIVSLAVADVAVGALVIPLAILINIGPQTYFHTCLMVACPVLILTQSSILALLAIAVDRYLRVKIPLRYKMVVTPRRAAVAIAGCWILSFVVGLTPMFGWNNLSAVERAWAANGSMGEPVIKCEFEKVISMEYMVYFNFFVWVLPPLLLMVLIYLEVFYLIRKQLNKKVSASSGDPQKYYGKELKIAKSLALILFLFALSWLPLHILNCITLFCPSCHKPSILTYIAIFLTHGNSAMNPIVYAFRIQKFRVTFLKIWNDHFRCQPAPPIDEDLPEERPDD
Put plainly: Displacement of [3H]DPCPX from human adenosine A1 receptor expressed in CHO cells. The format is cell-based. A digest of the protocol:
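Binding used CHO cells transfected with human A1 receptor, with displacement of specific [3H]DPCPX binding. Ligands were in DMSO diluted into buffer, with no more than 2% DMSO final, over at least six concentrations spanning 3 orders of magnitude. Ki values were means ± SEM of three separate assays, each performed in triplicate.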

In assay [6] the target is Adenosine receptor A2a (Bos taurus). Put plainly: Displacement of [3H]CGS-21680 from adenosine A2A receptor in bovine striatal membranes.
The target of assay [7] is T1, Adenosine receptor A1. The assay is described as follows: Displacement of [3H]DPCPX from adenosine A1 receptor in bovine cerebral cortical membranes in presence of GTP. It is filed as cell membranes. The method, boiled down:
(§2)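 [3H]DPCPX competition binding on bovine cortical membranes, run side by side without and with 1 mM GTP. Compounds dissolved in DMSO and diluted in assay buffer, final DMSO at most 2%. At least six concentrations spanning 3 orders of magnitude were used. Ki given as mean ± SEM of three experiments.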

Assay [8] has as its target T1, Adenosine receptor A1. The assay is described as follows: Displacement of [3H]DPCPX from adenosine A1 receptor in bovine cerebral cortical membranes in absence of GTP. The format is cell membranes. The method, boiled down: as §2
In assay [9] the target is T4, Adenosine receptor A1 (Bos taurus) (UniProt P28190).
T4 sequence (whole entry): T1 sequence (P28190 whole entry)
The assay is described as follows: Displacement of [3H]DPCPX from adenosine A1 receptor in bovine cerebral cortical membranes at 10 uM. It is filed as cell membranes. A digest of the protocol:
as §1

For the compound `CCOC(=O)c1cnc2c(cnn2CC(Cl)c2ccccc2)c1NCCc1ccc(Cl)cc1` (stereo not given), the Ki at Adenosine receptor A1 [1] was 19 nM; in assay [2], 20 nM; at Adenosine receptor A1 [5], 153 nM. Further, the inhibition was determined as 46% in assay [3] and 63% in [4].

On to `CCCNc1c(C(=O)OCCC)cnc2c1cnn2CC(Cl)c1ccccc1` (stereo not given), for which the results for the Ki (at Adenosine receptor A1 [1]; in [2]; in assay [6]) were 145 nM, 158 nM and 1390 nM, respectively.

For the compound `COc1ccc(CCNc2c(C(=O)OC(C)C)cnc3c2cnn3CC(Cl)c2ccccc2)cc1` (stereo not given), the Ki is 7 nM at Adenosine receptor A1 [1]; 7.94 nM in [2]; 7.7 nM at Adenosine receptor A1 [7]; 17 nM on Adenosine receptor A1 [5]; 7.2 nM on Adenosine receptor A1 [8]. For the same compound, in assay [3], the inhibition was determined as 52%.

Turning to `CCCCOC(=O)c1cnc2c(cnn2CC(Cl)c2ccccc2)c1NCc1ccccc1` (stereo not given), in [2], the Ki was 10000 nM. The values for the inhibition in assay [9] and in assay [4] were 27% and 5%, respectively.

With `CCCNc1c(C(=O)OC)cnc2c1cnn2CC(Cl)c1ccccc1` (stereo not given), the Ki at Adenosine receptor A1 [1] is 170 nM; in [2], 158 nM; in assay [6], 7670 nM.

`COC(=O)c1cnc2c(cnn2CC(Cl)c2ccccc2)c1NCCc1ccccc1` (stereo not given): the results for the Ki (at Adenosine receptor A1 [1]; in assay [2]; in assay [6]) were 88 nM, 79.4 nM and 1230 nM, respectively. Besides, in assay [3], the inhibition came to 0%.

`COC(=O)c1cnc2c(cnn2CC(Cl)c2ccccc2)c1N1CCOCC1` (stereo not given): the affinity in assay [2], expressed as Ki, was 10000 nM. The inhibition is 51% in assay [9] and 0% in assay [4].

Regarding `CCOC(=O)c1cnc2c(cnn2CC(Cl)c2ccccc2)c1NCCc1ccc(F)cc1` (stereo not given), the results for the Ki (on Adenosine receptor A1 [1]; in assay [2]; on Adenosine receptor A1 [5]) were 12 nM, 12.6 nM and 16 nM, respectively. Further, the inhibition turned out to be 37% in assay [3] and 30% in [4].

With `COC(=O)c1cnc2c(cnn2CC(Cl)c2ccccc2)c1NCCc1ccc(OC)cc1` (stereo not given), the Ki on Adenosine receptor A1 [1] is 6 nM; in [2], 6.31 nM; at Adenosine receptor A1 [7], 7.3 nM; at Adenosine receptor A1 [5], 94 nM; at Adenosine receptor A1 [8], 6.3 nM. The compound further had an inhibition in [3] of 41%.

On to `CC(C)OC(=O)c1cnc2c(cnn2CC(Cl)c2ccccc2)c1NCCc1ccccc1` (stereo not given), for which the Ki is 31 nM at Adenosine receptor A1 [1], 31.6 nM in assay [2] and 1520 nM in assay [6]. Besides, the inhibition in assay [3] came out at 0%.

As to `COC(=O)c1cnc2c(cnn2CC(Cl)c2ccccc2)c1NCCc1ccc(C)cc1` (stereo not given), the Ki at Adenosine receptor A1 [1] is 15 nM; in assay [2], 15.8 nM; at Adenosine receptor A1 [5], 148 nM. In addition, the inhibition in assay [3] was 40%; in assay [4], 26%.

In [2], `CCCCOC(=O)c1cnc2c(cnn2CC(Cl)c2ccccc2)c1N1CCOCC1` (stereo not given) showed a Ki of 10000 nM. In addition, the inhibition in assay [9] worked out at 63%; in assay [4], 16%.
